One series relates to Leishmania amazonensis. The series is described as follows: Antiprotozoal activity against promastigotes of Leishmania amazonensis MHOM/ BR/77/LTB0016 after 72 hrs by alamar blue assay. The series is classed as functional, organism-based. Conditions: MHOM/ BR/77/LTB0016, 72 h. The method in brief: (§1)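 Log-phase promastigotes at 10^6/well in phenol-red-free RPMI 1640. Serum was heat-inactivated FBS at 20% for L. donovani and 10% for L. amazonensis. Cells were exposed to compound serial dilutions with 10% Alamar Blue at 26 °C for 72 h and read at 570 nm with a 630 nm reference. IC50 was taken by linear regression with 95% confidence limits. Three experiments were run in duplicate and analysed by paired two-tailed t-test.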

The next series relates to Trypanosoma cruzi. The experiment in a line: Antiprotozoal activity against epimastigotes of Trypanosoma cruzi Y by alamar blue assay. Format: functional, organism-based. The method in brief: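 Y-strain epimastigotes grown at 28 °C in LIT medium with 10% (v/v) heat-inactivated FBS. Growth inhibition was measured by the same Alamar Blue colorimetric method used for Leishmania promastigotes.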

The subject of the next series is Leishmania donovani. The series is described as follows: Antiprotozoal activity against promastigotes of Leishmania donovani MHOM/IN/90/GE1F8R after 72 hrs by alamar blue assay. Format: functional, organism-based. In short, it runs like this:
as §1
(In general: Resazurin is reduced to fluorescent resorufin, in cell work by metabolically active cells.)

A short description of series [1]: Cytotoxicity against human MCF7 cells assessed as growth inhibition at 10 uM after 72 hrs by MTT assay. The series is classed as cell-based. The method in brief: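 MCF-7 cells in DMEM with 10% FBS, plated at 10,000 cells/well. After 72 h, MTT was added at 0.5 mg/mL final for 3 h at 37 °C. Formazan was dissolved in SDS–HCl (20% SDS, 0.02 M HCl) and absorbance read at 570 nm.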

Each structure is given as a SMILES string. Values after ≈ are worked out from the molar mass of the structure shown.

For orientation: IC50 means the point on the concentration scale where inhibition reaches its midpoint. A high value points to weaker potency in that assay. As a reminder, the inhibition is the change of the read-out against control, counted positive when it falls. For the molecule `COc1ccc(-c2ccc3cccc4c3c2C(=O)C(O)=C4)cc1`, the 50% inhibitory concentration (IC50) in the series with Leishmania amazonensis, in the series on Trypanosoma cruzi and with Leishmania donovani was more than 100 µg/mL in each case. For the same molecule, the inhibition at 72 h, 10 µM in series [1] was 19%.

Consider `O=C1C(O)=Cc2cccc3ccc(-c4ccccc4)c1c23`, for which the IC50 in the series with Leishmania amazonensis, with Trypanosoma cruzi and in the series with Leishmania donovani was more than 100 µg/mL throughout. Also, the inhibition at 72 h, 10 µM in series [1] amounted to 22%.

Regarding `COC1=Cc2cccc3ccc(-c4ccc(OC)cc4)c(c23)C1=O`, the 50% inhibitory concentration (IC50) in the series on Leishmania amazonensis, with Trypanosoma cruzi and in the series with Leishmania donovani was more than 100 µg/mL throughout. Also, the inhibition at 72 h, 10 µM in series [1] came out at 15%.

Turning to `COC1c2cccc3ccc(-c4ccccc4)c(c23)C(=O)C1O` (configuration not stated), the IC50 in the series on Leishmania amazonensis, in the series with Trypanosoma cruzi and in the series with Leishmania donovani was more than 100 µg/mL each time. Also, the inhibition at 72 h, 10 µM in series [1] came out at 17%.

`COc1ccc(-c2ccc3cccc4c3c2C(=O)C(O)C4O)cc1` (configuration not stated): the 50% inhibitory concentration (IC50) in the series on Leishmania amazonensis, with Trypanosoma cruzi and with Leishmania donovani was more than 100 µg/mL throughout.

`O=C1C(O)=Cc2c(-c3ccccc3)ccc3cccc1c23`: the concentration for half-maximal inhibition (IC50) in the series with Leishmania amazonensis, in the series on Trypanosoma cruzi and in the series with Leishmania donovani was more than 100 µg/mL in each case. Moreover, the inhibition at 72 h, 10 µM in series [1] stood at 19%.

For the molecule `O=C1C=Cc2cccc3ccc(-c4ccccc4)c1c23`, the half-maximal inhibitory concentration (IC50) in the series with Leishmania amazonensis, in the series on Trypanosoma cruzi and in the series with Leishmania donovani was more than 100 µg/mL each time. In addition, the inhibition at 72 h, 10 µM in series [1] was 5%.

With `COc1ccc(-c2ccc3cccc4c3c2C=CC4=O)cc1`, the 50% inhibitory concentration (IC50) was 4.43 µg/mL (≈ 15.5 µM) in the series with Leishmania amazonensis, 11.4 µg/mL (≈ 39.8 µM) in the series with Trypanosoma cruzi and more than 100 µg/mL in the series with Leishmania donovani. In series [1], the inhibition at 72 h, 10 µM is 17%.

Turning to `O=C1C(O)=Cc2c(-c3ccc(O)cc3)ccc3cccc1c23`, the concentration for half-maximal inhibition (IC50) in the series on Leishmania amazonensis, in the series with Trypanosoma cruzi and in the series on Leishmania donovani was more than 100 µg/mL throughout. Further, in series [1], the inhibition at 72 h, 10 µM was 12%.

Consider `N#Cc1ccc2cccc3c2c1C(=O)C=C3`, for which the values for the IC50 in the series on Leishmania amazonensis, in the series on Trypanosoma cruzi and in the series on Leishmania donovani were 3.73 µg/mL (≈ 18.2 µM), more than 100 µg/mL and 1.02 µg/mL (≈ 4.97 µM), respectively. The inhibition at 72 h, 10 µM in series [1] was determined as 44%.

Turning to `COC1=Cc2cccc3ccc(-c4ccccc4)c(c23)C1=O`, the IC50 amounted to 9.04 µg/mL (≈ 31.6 µM) in the series with Leishmania amazonensis, 48.3 µg/mL (≈ 169 µM) with Trypanosoma cruzi and 29.9 µg/mL (≈ 104 µM) with Leishmania donovani. Further, the inhibition at 72 h, 10 µM in series [1] came to 14%.

Turning to `O=C1C=Cc2cccc3ccc(-c4ccccn4)c1c23`, the 50% inhibitory concentration (IC50) in the series on Leishmania amazonensis was 53.2 µg/mL (≈ 207 µM); in the series with Trypanosoma cruzi it was more than 100 µg/mL; with Leishmania donovani it was more than 100 µg/mL. The inhibition at 72 h, 10 µM in series [1] is 0%.

As to `O=C1C=Cc2cccc3ccc(-c4ccco4)c1c23`, the IC50 was 8.39 µg/mL (≈ 34.1 µM) in the series with Leishmania amazonensis, more than 100 µg/mL in the series with Trypanosoma cruzi and more than 100 µg/mL in the series with Leishmania donovani. Also, in series [1], the inhibition at 72 h, 10 µM worked out at 14%.

With `Cc1cccc(C)c1-c1ccc2cccc3c2c1C(=O)C=C3`, the 50% inhibitory concentration (IC50) in the series with Leishmania amazonensis was determined as 42.8 µg/mL (≈ 151 µM); with Trypanosoma cruzi it was 49.8 µg/mL (≈ 175 µM); in the series on Leishmania donovani, 27.8 µg/mL (≈ 97.8 µM). For the same molecule, the inhibition at 72 h, 10 µM in series [1] worked out at 1%.

Consider `O=C1C=Cc2cccc3ccc(-c4cccs4)c1c23`, for which the IC50 is 14.5 µg/mL (≈ 55.3 µM) with Leishmania amazonensis, more than 100 µg/mL in the series on Trypanosoma cruzi and more than 100 µg/mL in the series with Leishmania donovani. In series [1], the inhibition at 72 h, 10 µM amounted to 4%.

Regarding `OC1(c2ccccn2)C=Cc2cccc3ccc(-c4ccccn4)c1c23` (configuration not stated), the IC50 in the series on Leishmania amazonensis, with Trypanosoma cruzi and in the series on Leishmania donovani was more than 100 µg/mL in each case. Further, the inhibition at 72 h, 10 µM in series [1] came out at 0%.

As for `O=C1C(O)=Cc2cccc3ccc(-c4ccc(O)cc4)c1c23`, the IC50 with Leishmania amazonensis, with Trypanosoma cruzi and with Leishmania donovani was more than 100 µg/mL each time. The inhibition at 72 h, 10 µM in series [1] stood at 23%.

As for `Oc1ccc2cccc3c2c1C(c1ccco1)C=C3` (configuration not stated), the half-inhibitory concentration (IC50) in the series with Leishmania amazonensis, in the series with Trypanosoma cruzi and with Leishmania donovani was more than 100 µg/mL throughout.

For the molecule `COc1ccc(C2=CC(=O)c3cccc4cccc2c34)cc1`, the IC50 in the series on Leishmania amazonensis, in the series on Trypanosoma cruzi and with Leishmania donovani was more than 100 µg/mL in each case. Besides, the inhibition at 72 h, 10 µM in series [1] is 2%.

As to `COc1ccc(-c2ccc3cccc4c3c2C(=O)C=C4)cc1`, the half-maximal inhibitory concentration (IC50) with Leishmania amazonensis was 0.83 µg/mL (≈ 2.9 µM); in the series with Trypanosoma cruzi it was more than 100 µg/mL; in the series on Leishmania donovani, more than 100 µg/mL. Moreover, the inhibition at 72 h, 10 µM in series [1] came to 13%.

As for `O=C1C=Cc2cccc3cccc1c23` [PERINAPHTHENONE], the 50% inhibitory concentration (IC50) in the series on Leishmania amazonensis came to 27.3 µg/mL (≈ 151 µM); in the series with Trypanosoma cruzi, 2.62 µg/mL (≈ 14.5 µM); in the series on Leishmania donovani it was 65.1 µg/mL (≈ 361 µM). Besides, the inhibition at 72 h, 10 µM in series [1] was determined as 0%.

Source of the values: ChEMBL document CHEMBL1165954, “Synthesis and in vitro antiprotozoal evaluation of substituted phenalenone analogues” (Bioorg Med Chem, 2010).
